Experiments:
[1] = single agent, 3 consecutive days per week schedule; ref Tolcher et al, 2012; cited from earlier work
γ-secretase = details: ref Luistro et al, 2009; cited from earlier work
[2] = system: α1-acid glycoprotein and albumin; details: ref Wu et al, 2012; cited from earlier work
[3] = system: VEGF receptors (VEGFR-1, VEGFR-2 and VEGFR-3), and c-Kit; details: ref Wedge et al, 2005; cited from earlier work
[4] = Dose-limiting toxicities and recommended phase II dose; format: in vivo, human; details: cediranib daily, in combination with RO4929097; highest dose level completed
[5] = system: circulating VEGF-A, VEGF-C, SDF-1; assay: Circulating biomarker evaluation; format: in vivo, human; details: after dosing with cediranib (with RO4929097), cycle 1
In short: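 Patients with advanced solid tumours. Blood was drawn before dosing on cycle 1 day 1, cycle 1 day 22 and cycle 2 day 1. Plasma VEGF-A, VEGF-B, VEGF-C, bFGF, SDF-1-alpha, IL-6 and IL-8 were measured by commercial ELISA kits following the manufacturer's protocol. Samples were run in duplicate, with a triplicate if values differed by more than 15%. Results were discarded unless at least two agreed within 15%.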

## CC(C)(C(=O)NCC(F)(F)C(F)(F)F)C(=O)N[C@@H]1C(=O)Nc2ccccc2-c2ccccc21 [RO4929097]
[1]
  Daily dose at which reversible CYP3A4 autoinduction was detected: above 24 mg
γ-secretase
  γ-Secretase inhibition: potent and selective
[2]
  Plasma protein binding: highly bound

## COc1cc2c(Oc3ccc4[nH]c(C)cc4c3F)ncnc2cc1OCCCN1CCCC1 [cediranib]
[3]
  Inhibition of VEGF signalling: highly potent inhibitor
[4]
  Recommended phase II dose (RP2D): 30 mg
[5]
  Change of circulating SDF-1: Increases
  Change of circulating VEGF-A: Increases
  Change of circulating VEGF-C: Increases
